# Only some compounds are listed: those with a hit (about 2.4% of all), similar ones and a draw of the others.
# LANA-H2A inh = blocks KSHV LANA binding to histone H2A/H2B. inhibition, % (concentration not given with the values). hit rate 0.6% among 320,000. cell-free LANA-H2A/H2B peptide, fluorescence polarization; in the data active = inhibition mostly above about 10%, no sharp cut-off; inactive = mostly below about 6.7%
# Target sequence (Q9QR71 whole entry, looked up): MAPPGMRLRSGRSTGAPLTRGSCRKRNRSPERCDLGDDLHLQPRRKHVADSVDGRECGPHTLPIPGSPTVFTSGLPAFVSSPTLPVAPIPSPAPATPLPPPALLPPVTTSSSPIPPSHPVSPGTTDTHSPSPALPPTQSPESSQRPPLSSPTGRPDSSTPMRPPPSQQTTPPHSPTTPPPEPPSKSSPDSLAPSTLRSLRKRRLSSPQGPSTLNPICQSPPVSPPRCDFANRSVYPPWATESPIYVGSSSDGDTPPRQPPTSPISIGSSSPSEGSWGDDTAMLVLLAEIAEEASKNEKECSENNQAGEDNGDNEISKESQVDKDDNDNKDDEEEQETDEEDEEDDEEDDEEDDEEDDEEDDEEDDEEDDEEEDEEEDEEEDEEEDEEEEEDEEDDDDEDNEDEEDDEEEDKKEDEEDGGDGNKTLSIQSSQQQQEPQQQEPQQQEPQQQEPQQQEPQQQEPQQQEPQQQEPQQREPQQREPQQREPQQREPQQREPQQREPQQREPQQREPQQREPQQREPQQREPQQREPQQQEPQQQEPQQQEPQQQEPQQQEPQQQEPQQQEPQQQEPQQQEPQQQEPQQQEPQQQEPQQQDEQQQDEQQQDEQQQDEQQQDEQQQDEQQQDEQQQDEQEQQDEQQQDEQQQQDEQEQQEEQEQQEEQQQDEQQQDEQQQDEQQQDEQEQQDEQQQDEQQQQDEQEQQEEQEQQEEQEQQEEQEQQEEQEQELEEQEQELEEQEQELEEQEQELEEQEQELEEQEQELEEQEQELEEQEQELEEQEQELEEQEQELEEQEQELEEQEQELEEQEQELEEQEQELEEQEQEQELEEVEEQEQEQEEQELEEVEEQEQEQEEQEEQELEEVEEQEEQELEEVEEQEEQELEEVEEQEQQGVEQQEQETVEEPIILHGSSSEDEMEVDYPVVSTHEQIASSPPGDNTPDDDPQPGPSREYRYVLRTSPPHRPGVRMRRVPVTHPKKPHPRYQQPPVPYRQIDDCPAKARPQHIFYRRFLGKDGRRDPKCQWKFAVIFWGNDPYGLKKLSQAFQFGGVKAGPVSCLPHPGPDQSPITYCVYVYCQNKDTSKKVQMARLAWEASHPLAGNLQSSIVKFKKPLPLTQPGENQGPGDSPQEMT
# RanGTP-Imp inh = inhibitors of RanGTP-importin-beta interaction, primary screen, biochemical, FRET, CFP-Ran, YFP-importin-beta, homogeneous; inhibition, % (no concentration beside the values); cell-free CFP-Ran/YFP-importin-beta FRET ratio; hit rate 1.1% among 300,000;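 active = more than half of the replicate wells show a fall in the fluorescence ratio signal beyond about 16%, limit read from the data, passing the limit was not always enough; inconclusive = exactly half of the replicate wells pass the set limit; inactive = fewer than half of replicates pass the limit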
# Runt-SMMHC FRET = inhibitors of human RUNX1 Runt domain binding to CBFb-SMMHC; Q01196+Q13951; Cerulean-Runt/Venus-CBFb-SMMHC FRET ratio 530/480, 1 h; inhibition, % at 20 µM; hit rate 0.74% among 220,000; AID 1434;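 active = mean inhibition across duplicate retests at 20 µM reaching about 50%, limit read from the data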;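 also: inhibitors lower the FRET ratio by blocking Runt binding to CBFb-SMMHC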
# Runt-CBFb FRET = blocks binding of human RUNX1 Runt domain to CBFb; Cerulean-Runt/Venus-CBFb FRET ratio 530/480, 1 h; inhibition, % at 20 µM; hit rate 0.46% among 220,000; AID 1496;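 active = inhibition over about 50% at 20 µM in the single-dose screen, limit read from the data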
#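 Assay system: Cerulean-Runt domain fusion protein, energy donor; Signal: fluorescence energy transfer, 422 nm excitation, 530/480 nm emission; Timing: 1 h compound exposure, room temperature; Control set: unlabeled CBFb; Medium: Tris buffer pH 7.5 with salts and BSA; Compound: single test concentration of 20 µM, 1% DMSO final; Probe or stimulus: Venus-CBFb 100 nM.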
# MEX-5 binding = C. elegans MEX-5 TCR-2 RNA binding activity; activity score (negative = inhibition of binding), % at 10 µM; MEX-5/FITC-TCR2 RNA binding, fluorescence polarization; stronger effect = lower value; hit rate 0.38% among 300,000;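 active = inhibition past about -25% in most replicates, and total fluorescence under double the plate's negative control median, limit read from the data; inconclusive = replicates evenly split on the limit, or fluorescence at least double controls; inactive = too little inhibition in most replicates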
# EBV gp42 inh = inhibitors of Epstein-Barr virus glycoprotein 42 | hit rate 0.42% among 220,000 | Fluorescence polarization binding assay, mP read-out | Q1HVG2 | AID 1085 | inhibition, % (tested at 21.74 µM); in the data active = inhibition above about 50%
# Hits are given with their value; 0 = inactive; ? = inconclusive; - = not tested or not shown; ! = not active in a repeat.
SMILES,LANA-H2A inh,RanGTP-Imp inh,Runt-SMMHC FRET,Runt-CBFb FRET,MEX-5 binding,EBV gp42 inh
O=C1c2cccc3c(N4CCCCC4)ccc(c23)C(=O)N1CCO,49,0,0,0,-26,0
CC(C)(C)OC(=O)N1CCC(C(=O)N2CCCCCC2)CC1,0,0,0,0,0,0
CCNC(=O)c1cc2c(=O)n3cccc(C)c3nc2n(CCc2ccccc2)c1=N,0,185.8,62.0,0,-65.8,0
CCOc1ncccc1C(=O)NCC(c1ccccc1)N(C)C (stereo not drawn),0,?,-,-,0,-
CC(=O)N(/N=C1\Sc2ccccc2C1=O)c1cccc(C)c1,0,23.3,0,0,0,0
O=C(NCCc1ccc(Cl)cc1)c1ccc(S(=O)(=O)N2CCCC2)cc1,0,0,-,-,0,-
COc1ccc(-c2[nH]c3ccccc3c2SCCN)cc1,0,0,0,0,0,0
Oc1[nH]c2ccccc2c1N=Nc1ccc(F)cc1,0,0,0,0,-62,0
O=C(Nc1ncn[nH]1)c1cccc(S(=O)(=O)N2CCOCC2)c1,0,0,0,0,0,0
COc1ccc(CN2CCC(CO)(Cc3cccc(C(F)(F)F)c3)CC2)cc1Cn1cccn1,0,0,0,0,0,0
Cc1ccc(S(=O)(=O)c2cc3c(=O)n4cccc(C)c4nc3n(Cc3ccncc3)c2=N)cc1,0,112,-,-,0,-
O=C(COC(=O)c1ccc(F)cc1F)Nc1ccc(Cl)cn1,25,-,-,-,-,-
NS(=O)(=O)c1ccc(NC(=S)N2CCN(c3ccccc3Cl)CC2)cc1,0,0,0,0,0,0
N=c1c(C(=O)NCc2ccc3c(c2)OCO3)cc2c(=O)n3ccccc3nc2n1CC1CCCO1 (stereo not drawn),0,0,-,-,0,-
COC(=O)c1ccc(NC(=O)CN2C(=O)CC(C)S(=O)(=O)c3ccccc32)cc1 (stereo not drawn),0,0,-,-,0,-
S=c1[nH]c2ccccc2n2c(=S)[nH]nc12,0,0,-,-,-41.7,-
O=C(NCc1ccco1)C1CCC(N2C(=O)c3ccccc3C2=O)CC1 (stereo not drawn),23.3,0,0,0,0,0
O=C(O)CCSc1ccccn1,0,0,0,0,0,0
CC(C)c1[nH]nc2c1C1(CCN(Cc3ccccc3)CC1)C(C#N)=C(N)O2,0,21,59,0,0,0
CCOc1ccc(C2C3=C(CCCC3=O)Nc3ccc4ncccc4c32)cc1 (stereo not drawn),0,0,0,0,0,0
Cc1cc(-c2nc3cccnc3s2)ccc1NS(=O)(=O)c1ccc2c(c1)OCCO2,0,70.5,119.0,102.0,0,0
COc1ccc(OC)c(-c2csc(NC(=O)CSc3nnnn3C)n2)c1,0,0,-,-,0,-
CCOC(=O)C1=C(CSc2nc3c(cc2C#N)CN(C)CC3)OC(N)=C(C#N)C1c1ccc(Cl)cc1 (stereo not drawn),0,27,59,0,0,0
CC1(c2ccccc2)CC(C)(C)N(C(N)=O)c2ccccc21 (stereo not drawn),22.1,0,-,-,0,-
NC(=O)c1ccsc1NC(=O)CSc1nnc(NC2CC2)s1,0,-,-,-,-,-
SMILES,LANA-H2A inh,RanGTP-Imp inh,Runt-SMMHC FRET,Runt-CBFb FRET,MEX-5 binding,EBV gp42 inh
COc1ccc(-n2nc(C(=O)NCC(=O)NCCCN3CCOCC3)c3ccccc3c2=O)cc1OC,0,0,-,-,0,-
CCN(CC)c1ccc(/C=c2\sc3nc4ccccc4n3c2=O)c(O)c1,-,135,92,0,0,0
CCC(C)NC(=O)c1[nH]c(C)c(C(=O)OC)c1C (stereo not drawn),0,?,0,0,0,0
Cc1ccc2oc(=O)c(/C=C(\O)C(C)(C)C)nc2c1,0,0,0,0,0,0
Cc1ccc(/C=C(\C#N)C(=O)Nc2c(C)cccc2C)s1,0,0,0,0,-46,0
COc1ccccc1N1C(=O)c2ccc(C(=O)Nc3ccccc3O)cc2C1=O,0,0,-,-,0,-
COc1ccc(-c2csc(NC(=O)CSc3nc(C)nc4sc(C(=O)O)c(C)c34)n2)cc1,0,0,0,0,0,65.1
Cc1cccnc1NC(=O)CCC(=O)c1cccs1,24.7,-,-,-,-,-
O=C(NCC1CCCO1)C(c1ccc(F)cc1)N(C(=O)Cn1nnc(-c2ccc(F)cc2)n1)c1cccc(O)c1 (stereo not drawn),0,0,0,0,0,0
